From paper PMC8851455 (ACS Omega, 2022)
pEC50: −log10 of the molar value.

Columns and labels:
chicken embryo = test: Chicken embryonic assay; assay type: in vivo; settings: for malformation rate / mortality rate / number of dead chicken embryo / number of malformation chicken embryo / weights: embryo / weights: heart / weights: liver: egg injection, day 18
chicken fetal liver = test: TBARs level; assay type: in vivo
MCF-7 cells = test: MCF-7 cell proliferation assay; assay type: cell-based, human
Method in brief: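 MCF-7 cells exposed to test compound or E2 at six concentrations from 10–12 to 10–7 M in EA-free medium. Proliferation read as MTT product absorbance at 570 nm. Three independent trials, each in triplicate. % RME2 = 100 × (OD test − OD VC)/(max OD E2 − OD VC). EC50 from curve fitting. EEF = EC50 of E2/EC50 of sample. One-way ANOVA with Dunnett's test versus E2 at each concentration.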

zebrafish embryos = settings: at 1–50 μM; cited from earlier work
[1] = test system: S. typhimurium tester strains (TA98, TA100, and TA102); test: Ames test, overall over three strains; assay type: cell-based, Salmonella typhimurium; settings: 5 × 10^–5 to 50 pmol/plate, with or without S9
Swiss mice = settings: 100 and 200 mg/kg; cited from earlier work
S. typhimurium TA98 = test: Ames test, strain TA98; assay type: cell-based, Salmonella typhimurium
ERβ = settings: cited from earlier work
S. typhimurium TA100 = test: Ames test, strain TA100; assay type: cell-based, Salmonella typhimurium
[2] = higher dose (0.5 mM: 450–500 μg/kg; E2 0.1 mM: 91 μg/kg)
[3] = lower dose (0.05 mM: 45–50 μg/kg; E2 0.01 mM: 9.1 μg/kg)
[4] = TA100 +S9, 5 × 10^–2 pmol/plate
[5] = TA100 +S9, 5 × 10^–3 pmol/plate
[6] = TA100 +S9, 5 × 10^–4 pmol/plate
[7] = TA100 +S9, 5 × 10^–5 pmol/plate
[8] = TA100 -S9, 5 × 10^–2 pmol/plate
[9] = TA100 -S9, 5 × 10^–3 pmol/plate
[10] = TA100 -S9, 5 × 10^–4 pmol/plate
[11] = TA100 -S9, 5 × 10^–5 pmol/plate

O=c1cc(-c2ccc(O)cc2)oc2cc(O)cc(O)c12 [apigenin]
malformation rate (chicken embryo; [2]): 0.0%
mortality rate (chicken embryo; [2]): 10.0%
number of dead chicken embryo (chicken embryo; [2]): 1
number of malformation chicken embryo (chicken embryo; [2]): 0
weights: embryo (chicken embryo; [2]): 21.49 ± 1.44 g
weights: heart (chicken embryo; [2]): 0.17 ± 0.02 g
weights: liver (chicken embryo; [2]): 0.41 ± 0.02 g
fetal liver weight, lower compared with the VC (chicken embryo; higher-dose treatment): ~20%
malformation rate (chicken embryo; [3]): 11.11%
mortality rate (chicken embryo; [3]): 10.0%
number of dead chicken embryo (chicken embryo; [3]): 1
number of malformation chicken embryo (chicken embryo; [3]): 1
weights: embryo (chicken embryo; [3]): 24.29 ± 0.03 g
weights: heart (chicken embryo; [3]): 0.18 ± 0.02 g
weights: liver (chicken embryo; [3]): 0.44 ± 0.02 g
TBARs value (chicken fetal liver; higher dose (0.5 mM: 450–500 μg/kg)): 112.31 nmol/g
TBARs value (chicken fetal liver; lower dose (0.05 mM: 45–50 μg/kg)): 103.73 nmol/g
EEF (estradiol equivalent factor) (MCF-7 cells; EC50 of E2 divided by that of the test compound): 0.16
pEC50 (MCF-7 cells; Homo sapiens, MCF7): 10.21
max % RME2 (MCF-7 cells; highest % RME2 (relative maximum % E2) in test range 10^–12–10^–7 M): 27%
developmental toxicity in zebrafish model (zebrafish embryos): showing developmental toxicity
Ames test outcome (signs of mutagenicity) [1]: signs of mutagenicity
hepatotoxicity (Swiss mice): led to hepatotoxicity
MI (S. typhimurium TA98; TA98 +S9, 0.5 pmol/plate): 1.1
number of revertants/plate (M ± SD) (S. typhimurium TA98; TA98 +S9, 0.5 pmol/plate): 85 ± 6 revertants/plate
MI (S. typhimurium TA98; TA98 +S9, 5 pmol/plate): 1.1
number of revertants/plate (M ± SD) (S. typhimurium TA98; TA98 +S9, 5 pmol/plate): 80 ± 10 revertants/plate
MI (S. typhimurium TA98; TA98 +S9, 50 pmol/plate): 1.0
number of revertants/plate (M ± SD) (S. typhimurium TA98; TA98 +S9, 50 pmol/plate): 75 ± 20 revertants/plate
MI (S. typhimurium TA98; TA98 +S9, 5 × 10^–2 pmol/plate): 1.2
number of revertants/plate (M ± SD) (S. typhimurium TA98; TA98 +S9, 5 × 10^–2 pmol/plate): 87 ± 6 revertants/plate
MI (S. typhimurium TA98; TA98 +S9, 5 × 10^–3 pmol/plate): 1.1
number of revertants/plate (M ± SD) (S. typhimurium TA98; TA98 +S9, 5 × 10^–3 pmol/plate): 80 ± 18 revertants/plate
MI (S. typhimurium TA98; TA98 +S9, 5 × 10^–4 pmol/plate): 1.1
number of revertants/plate (M ± SD) (S. typhimurium TA98; TA98 +S9, 5 × 10^–4 pmol/plate): 83 ± 9 revertants/plate
MI (S. typhimurium TA98; TA98 +S9, 5 × 10^–5 pmol/plate): 0.9
number of revertants/plate (M ± SD) (S. typhimurium TA98; TA98 +S9, 5 × 10^–5 pmol/plate): 68 ± 2 revertants/plate
MI (S. typhimurium TA98; TA98 -S9, 0.5 pmol/plate): 0.9
number of revertants/plate (M ± SD) (S. typhimurium TA98; TA98 -S9, 0.5 pmol/plate): 9 ± 1 revertants/plate
MI (S. typhimurium TA98; TA98 -S9, 5 pmol/plate): 1.3
number of revertants/plate (M ± SD) (S. typhimurium TA98; TA98 -S9, 5 pmol/plate): 13 ± 1 revertants/plate
MI (S. typhimurium TA98; TA98 -S9, 50 pmol/plate): 1.1
number of revertants/plate (M ± SD) (S. typhimurium TA98; TA98 -S9, 50 pmol/plate): 11 ± 4 revertants/plate
MI (S. typhimurium TA98; TA98 -S9, 5 × 10^–2 pmol/plate): 1.0
number of revertants/plate (M ± SD) (S. typhimurium TA98; TA98 -S9, 5 × 10^–2 pmol/plate): 10 ± 4 revertants/plate
MI (S. typhimurium TA98; TA98 -S9, 5 × 10^–3 pmol/plate): 1.0
number of revertants/plate (M ± SD) (S. typhimurium TA98; TA98 -S9, 5 × 10^–3 pmol/plate): 10 ± 3 revertants/plate
MI (S. typhimurium TA98; TA98 -S9, 5 × 10^–4 pmol/plate): 0.7
number of revertants/plate (M ± SD) (S. typhimurium TA98; TA98 -S9, 5 × 10^–4 pmol/plate): 7 ± 3 revertants/plate
MI (S. typhimurium TA98; TA98 -S9, 5 × 10^–5 pmol/plate): 1.0
number of revertants/plate (M ± SD) (S. typhimurium TA98; TA98 -S9, 5 × 10^–5 pmol/plate): 10 ± 3 revertants/plate
binding affinity for ERβ (ERβ): 6%
MI (S. typhimurium TA100; TA100 +S9, 0.5 pmol/plate): 1.4
number of revertants/plate (M ± SD) (S. typhimurium TA100; TA100 +S9, 0.5 pmol/plate): 415 ± 4 revertants/plate
MI (S. typhimurium TA100; TA100 +S9, 5 pmol/plate): 1.3
number of revertants/plate (M ± SD) (S. typhimurium TA100; TA100 +S9, 5 pmol/plate): 390 ± 4 revertants/plate
MI (S. typhimurium TA100; TA100 +S9, 50 pmol/plate): 1.3
number of revertants/plate (M ± SD) (S. typhimurium TA100; TA100 +S9, 50 pmol/plate): 400 ± 2 revertants/plate
MI (S. typhimurium TA100; [4]): 1.2
number of revertants/plate (M ± SD) (S. typhimurium TA100; [4]): 377 ± 15 revertants/plate
MI (S. typhimurium TA100; [5]): 1.1
number of revertants/plate (M ± SD) (S. typhimurium TA100; [5]): 349 ± 10 revertants/plate
MI (S. typhimurium TA100; [6]): 1.1
number of revertants/plate (M ± SD) (S. typhimurium TA100; [6]): 342 ± 14 revertants/plate
MI (S. typhimurium TA100; [7]): 1.2
number of revertants/plate (M ± SD) (S. typhimurium TA100; [7]): 358 ± 6 revertants/plate
MI (S. typhimurium TA100; TA100 -S9, 0.5 pmol/plate): 1.0
number of revertants/plate (M ± SD) (S. typhimurium TA100; TA100 -S9, 0.5 pmol/plate): 94 ± 4 revertants/plate
MI (S. typhimurium TA100; TA100 -S9, 5 pmol/plate): 1.0
number of revertants/plate (M ± SD) (S. typhimurium TA100; TA100 -S9, 5 pmol/plate): 96 ± 4 revertants/plate
MI (S. typhimurium TA100; TA100 -S9, 50 pmol/plate): 1.0
number of revertants/plate (M ± SD) (S. typhimurium TA100; TA100 -S9, 50 pmol/plate): 96 ± 8 revertants/plate
MI (S. typhimurium TA100; [8]): 0.9
number of revertants/plate (M ± SD) (S. typhimurium TA100; [8]): 85 ± 6 revertants/plate
MI (S. typhimurium TA100; [9]): 0.8
number of revertants/plate (M ± SD) (S. typhimurium TA100; [9]): 75 ± 13 revertants/plate
MI (S. typhimurium TA100; [10]): 0.9
number of revertants/plate (M ± SD) (S. typhimurium TA100; [10]): 83 ± 6 revertants/plate
MI (S. typhimurium TA100; [11]): 0.9
number of revertants/plate (M ± SD) (S. typhimurium TA100; [11]): 87 ± 6 revertants/plate
